# Assay results: ChEMBL document CHEMBL1255404, “Spread of OXA-48-encoding plasmid in Turkey and beyond” (2010)
# Legend:
# Type in all cases: functional
# Escherichia coli [1] = assay: Antimicrobial activity against Escherichia coli isolate J53 harboring pA-1 containing beta-lactamase OXA-48 located within transposon Tn1999 by Etest method in presence of beta-lactamase inhibitor clavulanic acid
# Summary of the method: (§1)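 β-Lactam MICs read with Etest strips. Strains are E. coli J53 recipient and J53 transconjugants carrying OXA-48-positive plasmids recovered from clinical enterobacterial isolates.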
# Escherichia coli [2] = assay: Antimicrobial activity against Escherichia coli isolate J53 harboring pBb containing beta-lactamase OXA-48 located within transposon Tn1999.2 by Etest method in presence of beta-lactamase inhibitor clavulanic acid; summary of the method: as §1
# Klebsiella pneumoniae [3] = assay: Antimicrobial activity against Klebsiella pneumoniae isolate Kp3A expressing beta-lactamase OXA-48 by Etest method in presence of beta-lactamase inhibitor clavulanic acid
# Summary of the method: (§2)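 MICs of β-lactams read from Etest strips. The test organisms are carbapenem-resistant, OXA-48-positive clinical Enterobacteriaceae isolates recovered from Turkey, Lebanon, Egypt, France and Belgium.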
# Klebsiella pneumoniae [4] = assay: Antimicrobial activity against Klebsiella pneumoniae isolate Kp4A expressing beta-lactamase OXA-48 and CTX-M-15 by Etest method in presence of beta-lactamase inhibitor clavulanic acid; summary of the method: as §2
# Klebsiella pneumoniae [5] = assay: Antimicrobial activity against Klebsiella pneumoniae isolate Kp5A expressing beta-lactamase OXA-48 and SHV-5 by Etest method in presence of beta-lactamase inhibitor clavulanic acid; summary of the method: as §2
# Klebsiella pneumoniae [6] = assay: Antimicrobial activity against Klebsiella pneumoniae isolate Kp6A expressing beta-lactamase OXA-48 and TEM-150 by Etest method in presence of beta-lactamase inhibitor clavulanic acid; summary of the method: as §2
# Escherichia coli [7] = assay: Antimicrobial activity against Escherichia coli isolate J53 harboring p4A containing beta-lactamase OXA-48 located within transposon Tn1999 by Etest method in presence of beta-lactamase inhibitor clavulanic acid; summary of the method: as §1
# Escherichia coli [8] = assay: Antimicrobial activity against Escherichia coli isolate J53 harboring p6A containing beta-lactamase OXA-48 located within transposon Tn1999 by Etest method in presence of beta-lactamase inhibitor clavulanic acid; summary of the method: as §1
# Klebsiella pneumoniae [9] = assay: Antimicrobial activity against Klebsiella pneumoniae isolate Kp7A expressing beta-lactamase OXA-48 by Etest method in presence of beta-lactamase inhibitor clavulanic acid; summary of the method: as §2
# Escherichia coli [10] = assay: Antimicrobial activity against Escherichia coli isolate J53 harboring p7A containing beta-lactamase OXA-48 located within transposon Tn1999 by Etest method in presence of beta-lactamase inhibitor clavulanic acid; summary of the method: as §1
# Escherichia coli [11] = assay: Antimicrobial activity against Escherichia coli isolate J53 harboring pI-1 containing beta-lactamase OXA-48 located within transposon Tn1999.2 by Etest method in presence of beta-lactamase inhibitor clavulanic acid; summary of the method: as §1
# Escherichia coli [12] = assay: Antimicrobial activity against Escherichia coli isolate TOP10 harboring pBIC containing beta-lactamase OXA-48 located within transposon Tn1999.2 by Etest method in presence of beta-lactamase inhibitor clavulanic acid
# Summary of the method: (§3)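 β-Lactam MICs read with Etest strips. Strains are E. coli TOP10 host and TOP10 transformants made with plasmid DNA extract when conjugation failed. Transformants were selected on LB agar with ticarcillin 50 μg/ml.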
# Escherichia coli [13] = assay: Antimicrobial activity against Escherichia coli isolate J53 harboring pE containing beta-lactamase OXA-48 located within transposon Tn1999.2 by Etest method in presence of beta-lactamase inhibitor clavulanic acid; summary of the method: as §1
# Escherichia coli [14] = assay: Antimicrobial activity against Escherichia coli isolate J53 harboring pBEL containing beta-lactamase OXA-48 located within transposon Tn1999.2 by Etest method in presence of beta-lactamase inhibitor clavulanic acid; summary of the method: as §1
# Providencia rettgeri [15] = assay: Antimicrobial activity against Providencia rettgeri isolate expressing beta-lactamase OXA-48 and TEM-101 by Etest method in presence of beta-lactamase inhibitor clavulanic acid; summary of the method: as §2
# Enterobacter cloacae [16] = assay: Antimicrobial activity against Enterobacter cloacae isolate 1 expressing beta-lactamase OXA-48 and SHV-5 by Etest method in presence of beta-lactamase inhibitor clavulanic acid; summary of the method: as §2
# Enterobacter cloacae [17] = assay: Antimicrobial activity against Enterobacter cloacae isolate 2 expressing beta-lactamase OXA-48 and SHV-5 by Etest method in presence of beta-lactamase inhibitor clavulanic acid; summary of the method: as §2
# Escherichia coli [18] = assay: Antimicrobial activity against Escherichia coli isolate J53 by Etest method in presence of beta-lactamase inhibitor clavulanic acid
# Escherichia coli [19] = assay: Antimicrobial activity against Escherichia coli isolate TOP10 by Etest method in presence of beta-lactamase inhibitor clavulanic acid; summary of the method: as §3
# Klebsiella pneumoniae [20] = assay: Antimicrobial activity against Klebsiella pneumoniae isolate Kp11978 expressing beta-lactamase OXA-48, SHV-2a and TEM-1 by Etest method
# Escherichia coli [21] = assay: Antimicrobial activity against Escherichia coli isolate J53 harboring pA-1 containing beta-lactamase OXA-48 located within transposon Tn1999 by Etest method; summary of the method: as §1
# Klebsiella pneumoniae [22] = assay: Antimicrobial activity against Klebsiella pneumoniae isolate KpB expressing OXA-48 and CTX-M-15 by Etest method
# Klebsiella pneumoniae [23] = assay: Antimicrobial activity against Klebsiella pneumoniae isolate Kp3A expressing beta-lactamase OXA-48 by Etest method; summary of the method: as §2
# Escherichia coli [24] = assay: Antimicrobial activity against Escherichia coli isolate J53 harboring p3A containing beta-lactamase OXA-48 located within transposon Tn1999 by Etest method; summary of the method: as §1
# Klebsiella pneumoniae [25] = assay: Antimicrobial activity against Klebsiella pneumoniae isolate Kp4A expressing beta-lactamase OXA-48 and CTX-M-15 by Etest method
# Escherichia coli [26] = assay: Antimicrobial activity against Escherichia coli isolate J53 harboring p4A containing beta-lactamase OXA-48 located within transposon Tn1999 by Etest method; summary of the method: as §1
# Escherichia coli [27] = assay: Antimicrobial activity against Escherichia coli isolate J53 harboring p5A containing beta-lactamase OXA-48 located within transposon Tn1999 by Etest method; summary of the method: as §1
# Klebsiella pneumoniae [28] = assay: Antimicrobial activity against Klebsiella pneumoniae isolate KpI-2 expressing beta-lactamase OXA-48 and CTX-M-15 by Etest method
# Escherichia coli [29] = assay: Antimicrobial activity against Escherichia coli isolate J53 harboring pI-2 containing beta-lactamase OXA-48 located within transposon Tn1999.2 by Etest method; summary of the method: as §1
# Klebsiella pneumoniae [30] = assay: Antimicrobial activity against Klebsiella pneumoniae isolate KpBIC expressing beta-lactamase OXA-48 by Etest method; summary of the method: as §2
# Escherichia coli [31] = assay: Antimicrobial activity against Escherichia coli isolate TOP10 harboring pBIC containing beta-lactamase OXA-48 located within transposon Tn1999.2 by Etest method; summary of the method: as §3
# Klebsiella pneumoniae [32] = assay: Antimicrobial activity against Klebsiella pneumoniae isolate KpE expressing beta-lactamase OXA-48 and CTX-M-15 by Etest method
# Escherichia coli [33] = assay: Antimicrobial activity against Escherichia coli isolate J53 harboring pE containing beta-lactamase OXA-48 located within transposon Tn1999.2 by Etest method; summary of the method: as §1
# Providencia rettgeri [34] = assay: Antimicrobial activity against Providencia rettgeri isolate expressing beta-lactamase OXA-48 and TEM-101 by Etest method
# Escherichia coli [35] = assay: Antimicrobial activity against Escherichia coli isolate TOP10 harboring pPR containing beta-lactamase and TEM-101 by Etest method; summary of the method: as §3
# Escherichia coli [36] = assay: Antimicrobial activity against Escherichia coli isolate J53 harboring pEcA containing beta-lactamase OXA-48 located within transposon Tn1999.2 by Etest method; summary of the method: as §1
# Escherichia coli [37] = assay: Antimicrobial activity against Escherichia coli isolate TOP10 by Etest method; summary of the method: as §3
SMILES,MIC (Escherichia coli [1]) [µg/mL],MIC (Escherichia coli [2]) [µg/mL],MIC (Klebsiella pneumoniae [3]) [µg/mL],MIC (Klebsiella pneumoniae [4]) [µg/mL],MIC (Klebsiella pneumoniae [5]) [µg/mL],MIC (Klebsiella pneumoniae [6]) [µg/mL],MIC (Escherichia coli [7]) [µg/mL],MIC (Escherichia coli [8]) [µg/mL],MIC (Klebsiella pneumoniae [9]) [µg/mL],MIC (Escherichia coli [10]) [µg/mL],MIC (Escherichia coli [11]) [µg/mL],MIC (Escherichia coli [12]) [µg/mL],MIC (Escherichia coli [13]) [µg/mL],MIC (Escherichia coli [14]) [µg/mL],MIC (Providencia rettgeri [15]) [µg/mL],MIC (Enterobacter cloacae [16]) [µg/mL],MIC (Enterobacter cloacae [17]) [µg/mL],MIC (Escherichia coli [18]) [µg/mL],MIC (Escherichia coli [19]) [µg/mL],MIC (Klebsiella pneumoniae [20]) [µg/mL],also measured
CC1(C)S[C@@H]2[C@H](NC(=O)[C@H](C(=O)O)c3ccsc3)C(=O)N2[C@H]1C(=O)O [TICARCILLIN],128,> 512,> 512,> 512,> 512,> 512,> 512,> 512,> 512,> 512,> 512,> 512,> 512,> 256,> 256,> 512,> 512,2,4,> 512,MIC (Escherichia coli [21]): > 512 µg/mL; MIC (Klebsiella pneumoniae [22]): > 512 µg/mL; MIC (Klebsiella pneumoniae [23]): > 512 µg/mL; MIC (Escherichia coli [24]): > 512 µg/mL; MIC (Klebsiella pneumoniae [25]): > 512 µg/mL; MIC (Escherichia coli [26]): > 512 µg/mL; MIC (Escherichia coli [27]): > 512 µg/mL; MIC (Klebsiella pneumoniae [28]): > 512 µg/mL; MIC (Escherichia coli [29]): > 512 µg/mL; MIC (Klebsiella pneumoniae [30]): > 512 µg/mL; MIC (Escherichia coli [31]): > 512 µg/mL; MIC (Klebsiella pneumoniae [32]): > 512 µg/mL; MIC (Escherichia coli [33]): > 512 µg/mL; MIC (Providencia rettgeri [34]): > 256 µg/mL; MIC (Escherichia coli [35]): > 256 µg/mL; MIC (Escherichia coli [36]): > 256 µg/mL; MIC (Escherichia coli [37]): 4 µg/mL
CC1(C)S[C@@H]2[C@H](NC(=O)[C@H](N)c3ccc(O)cc3)C(=O)N2[C@H]1C(=O)O [AMOXICILLIN],128,> 512,> 512,> 512,> 512,> 512,> 512,> 512,> 512,> 512,> 512,> 512,> 512,> 256,> 256,> 512,> 512,4,4,> 512,MIC (Escherichia coli [21]): > 512 µg/mL; MIC (Klebsiella pneumoniae [22]): > 512 µg/mL; MIC (Klebsiella pneumoniae [23]): > 512 µg/mL; MIC (Escherichia coli [24]): > 512 µg/mL; MIC (Klebsiella pneumoniae [25]): > 512 µg/mL; MIC (Escherichia coli [26]): > 512 µg/mL; MIC (Escherichia coli [27]): > 512 µg/mL; MIC (Klebsiella pneumoniae [28]): > 512 µg/mL; MIC (Escherichia coli [29]): > 512 µg/mL; MIC (Klebsiella pneumoniae [30]): > 512 µg/mL; MIC (Escherichia coli [31]): > 512 µg/mL; MIC (Klebsiella pneumoniae [32]): > 512 µg/mL; MIC (Escherichia coli [33]): > 512 µg/mL; MIC (Providencia rettgeri [34]): > 256 µg/mL; MIC (Escherichia coli [35]): > 256 µg/mL; MIC (Escherichia coli [36]): > 256 µg/mL; MIC (Escherichia coli [37]): 4 µg/mL
